Key:
DU-145 = test: Growth inhibition of human DU145 cells assessed as cell growth at 10 uM after 48 hrs by sulforhodamine B assay; format: functional; conditions: DU-145, 48 h, read-out: Activity
In short: (§1)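 NCI 60-cell-line panel screen (nine cancer types). Compounds added at single concentration 10^-5 M, cultures incubated 48 h; growth inhibition percentages reported.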

UACC-257 = test: Growth inhibition of human UACC257 cells assessed as cell growth at 10 uM after 48 hrs by sulforhodamine B assay; format: functional; conditions: UACC-257, 48 h, read-out: Activity
In short: (§2)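 NCI 60-cell-line panel from nine tumour types (leukaemia, lung, colon, CNS, melanoma, ovarian, renal, prostate, breast). Each compound was added at one single concentration, and cultures were incubated for 48 h. Results are reported as percent growth inhibition.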

UACC-62 = test: Growth inhibition of human UACC62 cells assessed as cell growth at 10 uM after 48 hrs by sulforhodamine B assay; format: functional; conditions: UACC-62, 48 h, read-out: Activity; in short: as §2
HCC 2998 = test: Growth inhibition of human HCC2998 cells assessed as cell growth at 10 uM after 48 hrs by sulforhodamine B assay; format: functional; conditions: HCC 2998, 48 h, read-out: Activity; in short: as §1
NCI-H226 = test: Growth inhibition of human NCI-H226 cells assessed as cell growth at 10 uM after 48 hrs by sulforhodamine B assay; format: functional; conditions: NCI-H226, 48 h, read-out: Activity; in short: as §1
RPMI-8226 = test: Growth inhibition of human RPMI8226 cells assessed as cell growth at 10 uM after 48 hrs by sulforhodamine B assay; format: functional; conditions: RPMI-8226, 48 h, read-out: Activity; in short: as §1
RXF 393 = test: Growth inhibition of human RXF393 cells assessed as cell growth at 10 uM after 48 hrs by sulforhodamine B assay; format: functional; conditions: RXF 393, 48 h, read-out: Activity; in short: as §1
CAKI-1 = test: Growth inhibition of human CAKI-1 cells assessed as cell growth at 10 uM after 48 hrs by sulforhodamine B assay; format: functional; conditions: CAKI-1, 48 h, read-out: Activity; in short: as §1
SN12C = test: Growth inhibition of human SN12C cells assessed as cell growth at 10 uM after 48 hrs by sulforhodamine B assay; format: functional; conditions: read-out: Activity; in short: as §2
Malme-3M = test: Growth inhibition of human MALME-3M cells assessed as cell growth at 10 uM after 48 hrs by sulforhodamine B assay; format: functional; conditions: read-out: Activity; in short: as §1
NCI-H322M = test: Growth inhibition of human NCI-H322M cells assessed as cell growth at 10 uM after 48 hrs by sulforhodamine B assay; format: functional; conditions: read-out: Activity; in short: as §1
MDA-MB-468 = test: Growth inhibition of human MDA-MB-468 cells assessed as cell growth at 10 uM after 48 hrs by sulforhodamine B assay; format: functional; conditions: MDA-MB-468, 48 h, read-out: Activity; in short: as §1
SNB-19 = test: Growth inhibition of human SNB19 cells assessed as cell growth at 10 uM after 48 hrs by sulforhodamine B assay; format: functional; conditions: SNB-19, 48 h, read-out: Activity; in short: as §2
HCT-15 = test: Growth inhibition of human HCT15 cells assessed as cell growth at 10 uM after 48 hrs by sulforhodamine B assay; format: functional; conditions: HCT-15, 48 h, read-out: Activity; in short: as §1
K562 = test: Growth inhibition of human K562 cells assessed as cell growth at 10 uM after 48 hrs by sulforhodamine B assay; format: functional; conditions: K562, 48 h, read-out: Activity; in short: as §1
HT-29 = test: Growth inhibition of human HT-29 cells assessed as cell growth at 10 uM after 48 hrs by sulforhodamine B assay; format: functional; conditions: HT-29, 48 h, read-out: Activity; in short: as §1
LOX IMVI = test: Growth inhibition of human LOXIMVI cells assessed as cell growth at 10 uM after 48 hrs by sulforhodamine B assay; format: functional; conditions: read-out: Activity; in short: as §1
OVCAR-3 = test: Growth inhibition of human OVCAR3 cells assessed as cell growth at 10 uM after 48 hrs by sulforhodamine B assay; format: functional; conditions: OVCAR-3, 48 h, read-out: Activity; in short: as §1
SK-MEL-28 = test: Growth inhibition of human SK-MEL-28 cells assessed as cell growth at 10 uM after 48 hrs by sulforhodamine B assay; format: functional; conditions: SK-MEL-28, 48 h, read-out: Activity; in short: as §1
SF-268 = test: Growth inhibition of human SF268 cells assessed as cell growth at 10 uM after 48 hrs by sulforhodamine B assay; format: functional; conditions: SF-268, 48 h, read-out: Activity; in short: as §1
SK-MEL-5 = test: Growth inhibition of human SK-MEL-5 cells assessed as cell growth at 10 uM after 48 hrs by sulforhodamine B assay; format: functional; conditions: SK-MEL-5, 48 h, read-out: Activity; in short: as §1
ACHN = test: Growth inhibition of human ACHN cells assessed as cell growth at 10 uM after 48 hrs by sulforhodamine B assay; format: functional; conditions: read-out: Activity; in short: as §1
HepG2 = test: Cytotoxicity in human HepG2 cells assessed as reduction in cell viability incubated for 48 hrs by MTT assay; format: functional, cell-based; conditions: HepG2, 48 h
In short: (§3)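 HepG2 and HL60 (ATCC) grown in DMEM with 10% FBS, 2 mM L-glutamine, penicillin/streptomycin, amphotericin B at 37 °C, 5% CO2. Samples dissolved in DMSO, diluted thousandfold in assay. Cells seeded in serum-free medium, treated with serial concentrations 48 h; MTT 4 h, formazan dissolved in acidified isopropanol, A570. Triplicates averaged; viability relative to untreated/vehicle control.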

U-251 = test: Growth inhibition of human U251 cells assessed as cell growth at 10 uM after 48 hrs by sulforhodamine B assay; format: functional; conditions: U-251, 48 h, read-out: Activity; in short: as §2
KM12 = test: Growth inhibition of human KM12 cells assessed as cell growth at 10 uM after 48 hrs by sulforhodamine B assay; format: functional; conditions: KM12, 48 h, read-out: Activity; in short: as §1
EKVX = test: Growth inhibition of human EKVX cells assessed as cell growth at 10 uM after 48 hrs by sulforhodamine B assay; format: functional; conditions: read-out: Activity; in short: as §1
HL-60 = test: Cytotoxicity in human HL60 cells assessed as reduction in cell viability incubated for 48 hrs by MTT assay; format: functional, cell-based; conditions: HL-60, 48 h; in short: as §3
CCRF-CEM = test: Growth inhibition of human CCRF-CEM cells assessed as cell growth at 10 uM after 48 hrs by sulforhodamine B assay; format: functional; conditions: read-out: Activity; in short: as §1
MOLT-4 = test: Growth inhibition of human MOLT4 cells assessed as cell growth at 10 uM after 48 hrs by sulforhodamine B assay; format: functional; conditions: MOLT-4, 48 h, read-out: Activity; in short: as §1

Structure (SMILES)	growth at 10 µM (DU-145) [%]	growth at 10 µM (UACC-62) [%]	growth at 10 µM (NCI-H226) [%]	growth at 10 µM (RPMI-8226) [%]	growth at 10 µM (RXF 393) [%]	growth at 10 µM (Malme-3M) [%]	growth at 10 µM (NCI-H322M) [%]	growth at 10 µM (MDA-MB-468) [%]	growth at 10 µM (SNB-19) [%]	growth at 10 µM (HCT-15) [%]	growth at 10 µM (HT-29) [%]	growth at 10 µM (LOX IMVI) [%]	growth at 10 µM (OVCAR-3) [%]	growth at 10 µM (SF-268) [%]	growth at 10 µM (ACHN) [%]	IC50 (HepG2) [µM]	growth at 10 µM (U-251) [%]	growth at 10 µM (KM12) [%]	growth at 10 µM (EKVX) [%]	IC50 (HL-60) [µM]	other results
CCOc1ccc(-n2nc(C(=O)Nc3ccc(F)c(F)c3F)nc2-c2cc(OC)c(OC)c(OC)c2)cc1	105	89.7	91.2	87.2	89.9	86.9	69.5	90.2	88.3	64.3	87.8	94	91.6	82.3	85.2	10.8	98.2	96	78.5	10.9	growth at 10 µM (UACC-257): 101%; growth at 10 µM (HCC 2998): 94.6%; growth at 10 µM (CAKI-1): 60.5%; growth at 10 µM (SN12C): 86.5%; growth at 10 µM (K562): 90.7%; growth at 10 µM (SK-MEL-28): 86.7%; growth at 10 µM (SK-MEL-5): 87%
CCOc1ccc(-n2nc(C(=O)Nc3cc(OC)c(OC)c(OC)c3)nc2-c2cc(OC)c(OC)c(OC)c2)cc1	99.1		78.1	55.7	83.8	85.2	89.2	82	82.1	82.1	84.6	89	86.9	92.1	85.7	37.8	85.1	81.8	96.1	> 100	growth at 10 µM (UACC-257): 93.1%; growth at 10 µM (CCRF-CEM): 66.5%; growth at 10 µM (CAKI-1): 77.4%; growth at 10 µM (MOLT-4): 67.5%
CCOc1ccc(-n2nc(C(=O)NCc3cccc(OC)c3)nc2-c2cc(OC)c(OC)c(OC)c2)cc1	107	82.9	89.4	84.3	92.5	97.7	81.6	87.7	90.1	90	73.5	88.9	93.5	91.5	97.5	1.9	94.2	96.4	89.1	98.8	growth at 10 µM (HCC 2998): 102%; growth at 10 µM (CCRF-CEM): 94.2%; growth at 10 µM (SN12C): 96.5%; growth at 10 µM (K562): 88.5%; growth at 10 µM (MOLT-4): 69.9%; growth at 10 µM (SK-MEL-28): 109%; growth at 10 µM (SK-MEL-5): 92.2%
COc1cccc(-n2nc(C(=O)NCc3ccccc3C)nc2-c2cc(OC)c(OC)c(OC)c2)c1	94.2	72.5	87.9	95.7	109	94.7	87.5	90.1	83.2	74.3	80.2	78.7	81	85.8	90.5	3.85	85	82	73.3	89.4	growth at 10 µM (HCC 2998): 96%; growth at 10 µM (CCRF-CEM): 104%; growth at 10 µM (SN12C): 91.7%; growth at 10 µM (K562): 90.8%; growth at 10 µM (MOLT-4): 80%; growth at 10 µM (SK-MEL-28): 107%; growth at 10 µM (SK-MEL-5): 86.8%

From ChEMBL document CHEMBL4138126, “Synthesis, antiproliferative, anti-tubulin activity, and docking study of new 1,2,4-triazoles as potential combretastatin analogues” (Eur J Med Chem, 2017)
